Results from ChEMBL document CHEMBL1140862, “Berberine analogues as a novel class of the low-density-lipoprotein receptor up-regulators: synthesis, structure-activity relationships, and cholesterol-lowering efficacy” (J Med Chem, 2009).
Active and inactive are the calls of the source. No cut-off for these calls is given here.

What was measured:
[1] = system: Mus musculus; assay: Acute toxicity in Kunming mouse assessed as kidney damage upto 5000 mg/kg, po after 14 days by hematoxylin and eosin staining; type: organism-based; design: dose 5000 mg/kg, route oral; conditions: in vivo, 336 h
Method in brief: (§1)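 Male Kunming mice (19 ± 1 g), six per group, given a single oral dose of saline (control) or compound at 250, 1000 or 5000 mg/kg. Animals weighed daily and monitored 14 days. Then sacrificed; liver, kidney, heart, lung, brain and colon fixed in 10% formaldehyde at room temperature and examined by H&E histology.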

[2] = system: Mus musculus; assay: Acute toxicity in Kunming mouse assessed as brain damage upto 5000 mg/kg, po after 14 days by hematoxylin and eosin staining; type: organism-based; design: dose 5000 mg/kg, route oral; conditions: in vivo, 336 h; method in brief: as §1
[3] = system: Rattus norvegicus; assay: Induction of HMG-CoA reductase mRNA expression in hyperlipidemic Sprague-Dawley rat liver at 100 mg/kg, po daily twice for 30 days by RT-PCR; type: functional, organism-based; design: dose 100 mg/kg
Method in brief: (§2)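 Male Sprague-Dawley rats (180 ± 10 g) fed HFHC diet (2% cholesterol, 10% yolk powder, 15% lard, 0.2% sodium cholate) 8 weeks, then gavaged with compound suspended in saline, 100 (mg/kg)/day, twice daily, 30 days (n = 8; untreated n = 6). Liver RNA, TaqMan real-time RT-PCR, comparative CT with GAPDH; fold of untreated HFHC control.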

[4] = system: Rattus norvegicus; assay: Induction of LDLR mRNA expression in hyperlipidemic Sprague-Dawley rat liver at 100 mg/kg, po daily twice for 30 days by RT-PCR relative to control; type: functional; method in brief: as §2
[5] = system: HepG2; assay: Induction of LDLR mRNA expression in human HepG2 cells after 12 hrs by RT-PCR assay relative to untreated control; type: functional
Method in brief: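 HepG2 cells kept in RPMI-1640 with 10% FBS, moved 24 h before dosing to 10% LPDS, then at ~80% confluence to RPMI-1640 with 0.5% LPDS plus compound (5.0 µg/mL in table; concentrations as indicated in figure), 12 h, 37 °C. Total RNA reverse-transcribed, TaqMan real-time PCR, comparative CT method with GAPDH reference; fold of untreated cells (=1); mean of three experiments.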

[6] = system: Rattus norvegicus; assay: Reduction of blood cholesterol level in hyperlipidemic Sprague-Dawley rat at 100 mg/kg, po daily twice for 30 days relative to control; type: functional; design: scale not given: the % may be the effect or the level left
Method in brief: (§3)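 Male Sprague-Dawley rats on HFHC diet 8 weeks, then saline suspension by gavage at 100 (mg/kg)/day, twice daily, 30 days (n = 8; untreated HFHC n = 6; normal-diet controls). Fasted tail-snip blood at end point; total cholesterol and LDL-c by commercial kits; percent reduction versus untreated HFHC control; mean ± SEM.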

[7] = system: Rattus norvegicus; assay: Reduction of blood low density lipoprotein cholesterol level in hyperlipidemic Sprague-Dawley rat at 100 mg/kg, po daily twice; type: functional, organism-based; design: dose 100 mg/kg; conditions: TDE = time-dependent effect
[8] = system: Rattus norvegicus; assay: Toxicity in hyperlipidemic Sprague-Dawley rat assessed as liver and kidney function abnormalities at 100 mg/kg, po daily twice for 30 days; type: organism-based; design: dose 100 mg/kg, route oral; conditions: in vivo, 720 h
Method in brief: (§4)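 Hyperlipidemic Sprague-Dawley rats (HFHC diet 8 weeks) gavaged with saline suspension, 100 (mg/kg)/day twice daily, 30 days. Body weight and food intake monitored; fasted blood before and after treatment assayed with commercial kits for AST, ALT, BUN and creatinine; mean and sd.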

[9] = system: Mus musculus; assay: Acute toxicity in Kunming mouse assessed as colon damage upto 5000 mg/kg, po after 14 days by hematoxylin and eosin staining; type: organism-based; design: dose 5000 mg/kg, route oral; conditions: in vivo, 336 h; method in brief: as §1
[10] = system: Mus musculus; assay: Acute toxicity in Kunming mouse assessed as change in body weight at 1000 mg/kg, po; type: organism-based; design: dose 1000 mg/kg, route oral; conditions: in vivo; method in brief: as §1
[11] = system: Rattus norvegicus; assay: Toxicity in hyperlipidemic Sprague-Dawley rat assessed as food intake reduction at 100 mg/kg, po daily twice for 30 days; type: organism-based; design: dose 100 mg/kg, route oral; conditions: in vivo, 720 h; method in brief: as §4
[12] = system: Rattus norvegicus; assay: Reduction of blood cholesterol level in hyperlipidemic Sprague-Dawley rat at 100 mg/kg, po daily twice for 17 days relative to control; type: functional; design: scale not given: the % may be the effect or the level left
Method in brief: (§5)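 Hyperlipidemic Sprague-Dawley rats (HFHC diet 8 weeks) untreated (n = 6) or gavaged twice daily with saline suspension at 100 or 300 (mg/kg)/day (n = 8 each) for 17 days; fasted tail-snip blood at end point; total cholesterol and LDL-c by commercial kits, relative to untreated control.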

[13] = system: Mus musculus; assay: Reduction of blood low density lipoprotein cholesterol level in hyperlipidemic C57BL/6J mouse at 100 mg/kg, po daily twice for 21 days relative to control; type: functional; design: scale not given: the % may be the effect or the level left
Method in brief: (§6)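 Male C57BL/6J mice fed HFHC diet 8 weeks, then gavaged twice daily (0.2 mL saline suspension) at 100 (mg/kg)/day for 21 days (n = 8; untreated n = 6). Fasted tail-snip blood; total cholesterol and LDL-c by commercial kits relative to untreated control.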

[14] = system: Mus musculus; assay: Acute toxicity in Kunming mouse assessed as heart damage upto 5000 mg/kg, po after 14 days by hematoxylin and eosin staining; type: organism-based; design: dose 5000 mg/kg, route oral; conditions: in vivo, 336 h; method in brief: as §1
[15] = system: Mus musculus; assay: Acute toxicity in Kunming mouse assessed as change in body weight at 250 mg/kg, po; type: organism-based; design: dose 250 mg/kg, route oral; conditions: in vivo; method in brief: as §1
[16] = system: Rattus norvegicus; assay: Reduction of blood low density lipoprotein cholesterol level in hyperlipidemic Sprague-Dawley rat at 300 mg/kg, po daily twice for 17 days relative to control; type: functional; design: scale not given: the % may be the effect or the level left; method in brief: as §5
[17] = system: Rattus norvegicus; assay: Reduction of blood cholesterol level in hyperlipidemic Sprague-Dawley rat at 300 mg/kg, po daily twice for 17 days relative to control; type: functional; design: scale not given: the % may be the effect or the level left; method in brief: as §5
[18] = system: Rattus norvegicus; assay: Toxicity in hyperlipidemic Sprague-Dawley rat assessed as weight loss at 100 mg/kg, po daily twice for 30 days; type: organism-based; design: dose 100 mg/kg, route oral; conditions: in vivo, 720 h; method in brief: as §4
[19] = system: Mus musculus; assay: Acute toxicity in po dosed Kunming mouse after 14 days; type: organism-based; conditions: in vivo, 336 h; method in brief: as §1
[20] = system: Rattus norvegicus; assay: Reduction of blood cholesterol level in hyperlipidemic Sprague-Dawley rat at 100 mg/kg, po daily twice; type: functional, organism-based; design: dose 100 mg/kg; conditions: TDE = time-dependent effect
[21] = system: Mus musculus; assay: Induction of LDLR mRNA expression in hyperlipidemic C57BL/6J mouse liver at 100 mg/kg, po daily twice for 21 days by RT-PCR relative to control; type: functional
Method in brief: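 Male C57BL/6J mice (21 ± 2 g) fed HFHC diet 8 weeks, then gavaged twice daily with saline suspension at 100 (mg/kg)/day for 21 days (n = 8; untreated n = 6). Liver LDLR mRNA by TaqMan real-time RT-PCR, comparative CT with GAPDH, relative to untreated control.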

[22] = system: HepG2; assay: Induction of LDLR protein expression in human HepG2 cells at 10 ug/mL after 12 hrs by flow cytometry; type: functional, cell-based
Method in brief: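 HepG2 cells in LPDS medium treated 12 h with 10 µg/mL compound, detached, fixed in 2% paraformaldehyde at 4 °C overnight, blocked, stained on ice 1 h with rabbit polyclonal anti-LDLR (1:25), then FITC goat anti-rabbit IgG (1:50) 30 min; normal rabbit IgG background control; cell-surface fluorescence by flow cytometry.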

[23] = system: Mus musculus; assay: Acute toxicity in Kunming mouse assessed as liver damage upto 5000 mg/kg, po after 14 days by hematoxylin and eosin staining; type: organism-based; design: dose 5000 mg/kg, route oral; conditions: in vivo, 336 h; method in brief: as §1
[24] = system: Rattus norvegicus; assay: Reduction of blood low density lipoprotein cholesterol level in hyperlipidemic Sprague-Dawley rat at 100 mg/kg, po daily twice for 30 days relative to control; type: functional; design: scale not given: the % may be the effect or the level left; method in brief: as §3
[25] = system: Rattus norvegicus; assay: Reduction of blood low density lipoprotein cholesterol level in hyperlipidemic Sprague-Dawley rat at 100 mg/kg, po daily twice for 17 days relative to control; type: functional; design: scale not given: the % may be the effect or the level left; method in brief: as §5
[26] = system: Mus musculus; assay: Reduction of blood cholesterol level in hyperlipidemic C57BL/6J mouse at 100 mg/kg, po daily twice for 21 days relative to control; type: functional; design: scale not given: the % may be the effect or the level left; method in brief: as §6
[27] = system: Rattus norvegicus; assay: Induction of LDLR mRNA expression in hyperlipidemic Sprague-Dawley rat liver at 300 mg/kg, po daily twice for 17 days by RT-PCR relative to control; type: functional
Method in brief: (§7)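 Hyperlipidemic male Sprague-Dawley rats (HFHC diet 8 weeks) untreated (n = 6) or gavaged twice daily with saline suspension at 100 or 300 (mg/kg)/day (n = 8 each) for 17 days. Liver total RNA, real-time RT-PCR for LDLR, GAPDH-normalized, fold of HFHC group (=1); mean ± SE, one-way ANOVA.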

[28] = system: Mus musculus; assay: Acute toxicity in po dosed Kunming mouse assessed as lung damage upto 5000 mg/kg, po after 14 days by hematoxylin and eosin staining; type: organism-based; design: dose 5000 mg/kg, route oral; conditions: in vivo, 336 h; method in brief: as §1
[29] = system: Rattus norvegicus; assay: Induction of LDLR mRNA expression in hyperlipidemic Sprague-Dawley rat liver at 100 mg/kg, po daily twice for 17 days by RT-PCR relative to control; type: functional, organism-based; design: dose 100 mg/kg; method in brief: as §7

For COc1cc2cc3[n+](cc2cc1OC)CCc1cc2c(cc1-3)OCO2.[Cl-] [PSEUDOBERBERINE], the Activity [1] was “Non-toxic”, the Activity [2] was “Non-toxic” and the Activity [3] was “inactive”. The “fold change (FC)” value [4] was 2.9, the “fold change (FC)” value [5] was 3.5 and the Activity [6] was 42.6%. The Activity [7] was “tde”, the Activity [8] was “Non-toxic” and the Activity [9] was “Non-toxic”. For the same compound, the Activity [10] was “Non-toxic”, the Activity [11] was “Non-toxic” and the Activity [12] was 28.5%. For the same compound, the Activity [13] was 39%, the Activity [14] was “Non-toxic” and the Activity [15] was “Non-toxic”. For the same compound, the Activity [16] was 53.6%, the Activity [17] was 46.3% and the Activity [18] was “Non-toxic”. The Activity [19] was “Non-toxic”, the Activity [20] was “tde” and the “fold change (FC)” value [21] was 3.2. For the same compound, the Activity [22] was “Active”, the Activity [23] was “Non-toxic” and the Activity [24] was 49.4%. The Activity [25] was 31%, the Activity [26] was 29.7% and the “fold change (FC)” value [27] was 4.8. For the same compound, the Activity [28] was “Non-toxic” and the Activity [29] was “Active”.
